The target in assay [1] is T1, Oxysterols receptor LXR-beta (Homo sapiens) (UniProt P55055).
T1 sequence (whole entry): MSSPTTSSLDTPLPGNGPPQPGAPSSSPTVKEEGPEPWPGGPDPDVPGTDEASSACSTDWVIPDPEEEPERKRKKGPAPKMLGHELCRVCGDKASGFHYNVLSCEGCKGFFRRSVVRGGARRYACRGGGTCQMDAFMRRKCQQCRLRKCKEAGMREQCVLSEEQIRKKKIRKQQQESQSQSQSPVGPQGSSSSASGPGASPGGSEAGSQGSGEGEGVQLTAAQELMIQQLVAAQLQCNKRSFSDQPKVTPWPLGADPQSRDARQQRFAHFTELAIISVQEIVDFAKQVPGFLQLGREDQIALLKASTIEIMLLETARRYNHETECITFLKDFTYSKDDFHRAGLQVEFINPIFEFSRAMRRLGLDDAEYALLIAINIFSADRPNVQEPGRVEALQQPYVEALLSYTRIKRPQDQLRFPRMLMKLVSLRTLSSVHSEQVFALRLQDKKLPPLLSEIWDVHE
The assay can be described thus: Agonist activity at human recombinant LXRbeta expressed in Escherichia coli BL21 cells assessed as association of recombinant SRC1 to LXRbeta ligand binding domain at 10 uM by HTRF assay. Background: TR-FRET usually uses a lanthanide donor and a delayed reading to cut background.

Assay [2] concerns the target T2, Oxysterols receptor LXR-alpha (Homo sapiens, UniProt Q13133).
T2 sequence (Q13133 whole entry): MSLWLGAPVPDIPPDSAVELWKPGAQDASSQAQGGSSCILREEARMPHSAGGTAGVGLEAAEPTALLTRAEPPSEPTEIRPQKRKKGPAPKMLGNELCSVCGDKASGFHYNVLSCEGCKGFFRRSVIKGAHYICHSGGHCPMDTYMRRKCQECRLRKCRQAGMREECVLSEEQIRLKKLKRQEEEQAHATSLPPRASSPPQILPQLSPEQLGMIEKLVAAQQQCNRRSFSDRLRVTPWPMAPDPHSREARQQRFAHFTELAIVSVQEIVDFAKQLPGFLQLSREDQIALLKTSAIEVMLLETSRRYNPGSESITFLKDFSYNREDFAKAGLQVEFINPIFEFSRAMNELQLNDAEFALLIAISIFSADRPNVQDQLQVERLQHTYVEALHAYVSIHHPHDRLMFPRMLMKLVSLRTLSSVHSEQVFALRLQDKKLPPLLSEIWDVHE
The assay is described as follows: Agonist activity at human recombinant LXRalpha expressed in Escherichia coli BL21 cells assessed as association of recombinant SRC1 to LXRalpha ligand binding domain by HTRF assay.

Assay [3] has as its target T3, Oxysterols receptor LXR-alpha (Homo sapiens) (UniProt Q13133).
T3 sequence (whole entry): T2 sequence (Q13133 whole entry)
The assay is described as follows: Displacement of [3H2]F3-methyl AA from human recombinant LXRalpha expressed in Escherichia coli BL21 cells at 100 uM.

Assay [4] deals with T1, Oxysterols receptor LXR-beta (Homo sapiens). The assay is described as follows: Displacement of [3H2]F3-methyl AA from human recombinant LXRbeta expressed in Escherichia coli BL21 cells at 100 uM.
For assay [5], the target named is T4, Oxysterols receptor LXR-beta (Homo sapiens, UniProt P55055).
T4 sequence (P55055 whole entry): T1 sequence (whole entry)
The assay is described as follows: Agonist activity at human recombinant LXRbeta expressed in Escherichia coli BL21 cells assessed as association of recombinant SRC1 to LXRbeta ligand binding domain by HTRF assay.

Assay [6] concerns the target T3, Oxysterols receptor LXR-alpha (Homo sapiens). The assay can be described thus: Activity of human recombinant LXRalpha ligand binding domain-mediated transcriptional activity in human HEK293 cells with Gal4 reporter plasmid by luciferase reporter assay. It is filed as cell-based. The procedure, abridged:
(§1)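 Cell-based transactivation in HEK-293 cells with chimeric constructs: yeast Gal4 DNA-binding domain fused to the hinge region and LBD of LXRα or LXRβ. Agonist activity is read as fold induction over DMSO control.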
On the technique in general: Reporter assays use an easily measured gene product as a stand-in for the process of interest.

Assay [7] addresses T1, Oxysterols receptor LXR-beta (Homo sapiens). The assay is described as follows: Activity of human recombinant LXRbeta ligand binding domain-mediated transcriptional activity in human HEK293 cells with Gal4 reporter plasmid by luciferase reporter assay. It is filed as cell-based. A digest of the protocol:
as §1

For assay [8] the target is unchanged. Conditions: BL21.
Assay [9] addresses T3, Oxysterols receptor LXR-alpha (Homo sapiens). The assay can be described thus: Activity of human recombinant LXRalpha ligand binding domain-mediated transcriptional activity in human HEK293 cells with Gal4 reporter plasmid at 100 uM by luciferase reporter assay. It is filed as cell-based. A digest of the protocol:
as §1

Assay [10] concerns the target T1, Oxysterols receptor LXR-beta (Homo sapiens). The assay is described as follows: Activity of human recombinant LXRbeta ligand binding domain-mediated transcriptional activity in human HEK293 cells with Gal4 reporter plasmid at 100 uM by luciferase reporter assay. It is filed as cell-based. The procedure, abridged:
as §1

Assay [11] concerns the target T3, Oxysterols receptor LXR-alpha (Homo sapiens). The assay can be described thus: Activity of human recombinant LXRalpha ligand binding domain-mediated transcriptional activity in human HEK293 cells with Gal4 reporter plasmid at 2.2 uM by luciferase reporter assay. It is filed as cell-based. A digest of the protocol:
as §1

The target is the same in assay [12]. The assay is described as follows: Activity of human recombinant LXRalpha ligand binding domain-mediated transcriptional activity in human HEK293 cells with Gal4 reporter plasmid at 30 uM by luciferase reporter assay. It is filed as cell-based. A digest of the protocol: as §1
For assay [13], the target named is T1, Oxysterols receptor LXR-beta (Homo sapiens). The assay is described as follows: Activity of human recombinant LXRbeta ligand binding domain-mediated transcriptional activity in human HEK293 cells with Gal4 reporter plasmid at 30 uM by luciferase reporter assay. It is filed as cell-based. A digest of the protocol:
as §1

In assay [14] the target is Liver X receptor (LXR alpha AND LXR beta) (Homo sapiens) (UniProt Q13133+P55055). The assay can be described thus: Selectivity of human recombinant LXRalpha over human recombinant LXRbeta. It is filed as protein assay.

Calls of active or inactive are those of the source. The rule behind the calls is not given here.

For orientation: EC50 means the concentration at which the effect is half-maximal. Usually LC50 stands for the concentration that kills 50% of the test population. A low value points to greater toxicity.

For `C=C(CC[C@@H](C)[C@H]1CC[C@H]2[C@@H]3[C@@H](O)[C@@H](O)[C@@]4(O)C[C@@H](O)CC[C@]4(C)[C@H]3CC[C@]12C)C(C)C`, the outcome in assay [1] was inactive. The EC50 in assay [2] worked out at 170 nM.

`CC(C)CC[C@@H](O)[C@@H](C)[C@H]1CC[C@H]2[C@@H]3CC=C4C[C@@H](O)CC[C@]4(C)[C@H]3CC[C@]12C` [22(R)-HYDROXYCHOLESTEROL]: the values for the Activity in assay [3] and in [4] were 70% and 60%, respectively. The EC50 in assay [5] was over 15 µM; in assay [2] it was over 15000 nM. Also, the values for the fold change (FC) in assay [6] and in [7] were 4 and 8, respectively.

Consider `C=C(C)[C@@H]1CC[C@]2(C(=O)O)CC[C@]3(C)[C@H](CC[C@@H]4[C@@]5(C)CC[C@H](O)C(C)(C)[C@@H]5CC[C@]43C)[C@@H]12` [BETULINIC ACID], for which, in assay [8], the LC50 is over 25000 nM. The EC50 in assay [5] is over 50 µM; in assay [2] it was over 50000 nM.

Consider `C=C[C@@]1(C)CC=C2[C@@H](CC[C@@H]3[C@](C)(C(=O)NCC45CC6CC(CC(C6)C4)C5)CCC[C@@]23C)C1`, for which the LC50 in [8] is over 50000 nM. The results for the EC50 in assay [5] and in [2] were over 50 µM and over 50000 nM, respectively.

For the compound `C=C[C@@]1(C)CC=C2[C@@H](CC[C@@H]3[C@](C)(C(=O)O)CCC[C@@]23C)C1`, the fold change (FC) in assay [9] was found to be 15.9; in [10], 5.6. In [8], this compound showed an LC50 of 1490 nM. Also, the EC50 in [5] is over 50 µM; in assay [2], 180 nM.

`CC(=O)Oc1ccc2c(c1)[C@@]1(C)CCC[C@](C)(C(=O)OC(=O)[C@@]3(C)CCC[C@]4(C)c5cc(OC(C)=O)ccc5CC[C@@H]34)[C@@H]1CC2` [ACETYL PODOCARPIC ACID ANHYDRIDE] came in with an LC50 in assay [8] of 1 nM. In addition, the EC50 is under 0.003 µM in assay [5] and 1 nM in assay [2]. Further, the fold change (FC) is 50 in [6] and 85 in assay [7].

With `CC(C)[C@H](C)[C@@]1(C)C[C@@H]1[C@@H](C)[C@H]1CC[C@H]2[C@@H]3C[C@@H](O)[C@@]4(O)C[C@@H](O)CC[C@]4(C)[C@@]3(O)[C@H](O)C[C@]12C`, in [1], the result was inactive. In addition, the LC50 in assay [8] came to 200 nM. Besides, the EC50 in assay [2] was found to be 50 nM.

For `C=C[C@@]1(C)CC=C2[C@@H](CC[C@@H]3[C@](C)(CO)CCC[C@@]23C)C1`, in assay [8], the LC50 stood at 730 nM. The EC50 is over 50 µM in [5] and 390 nM in assay [2].

In [8], `CCCc1c(OCCCSc2ccc(CC(=O)O)cc2Cl)ccc2c(C(F)(F)F)noc12` returned an LC50 of 25 nM. For the same compound, the fold change (FC) in assay [6] was determined as 20; in assay [7], 35.

`C[C@]1(C(=O)O)CCC[C@]2(C)c3cc(O)ccc3CC[C@@H]12` [PODOCARIC ACID] showed an LC50 in [8] of over 50000 nM. Also, the EC50 was over 50 µM in assay [5] and over 50000 nM in [2].

As for `CC(C)=CCC[C@@H](C)[C@H]1C[C@H](O)[C@@]2(C)C3=CC[C@H]4C(C)(C)[C@@H](O)CC[C@]4(C)C3=CC[C@]12C`, the LC50 in assay [8] is over 15000 nM. Further, the fold change (FC) in [11] turned out to be 8. In addition, the EC50 in assay [5] is over 50 µM; in assay [2], 30 nM.

In assay [8], `C/C(=C\CC[C@@H](C)[C@H]1CC[C@@]2(C)[C@@H]3CC=C4[C@@H](CC[C@@H](O)C4(C)C)[C@]3(C)CC[C@]12C)C(=O)O` [ROSACEA ACID B] registered an LC50 of 390 nM. Besides, the values for the EC50 in assay [5] and in assay [2] were over 50 µM and over 50000 nM, respectively.

Take `CC(C)[C@H](C)[C@@]1(C)C[C@@H]1[C@@H](C)[C@H]1CC[C@H]2[C@@H]3CC=C4C[C@@H](O)CC[C@]4(C)[C@@]3(O)[C@H](O)C[C@]12C`: the results for the fold change (FC) in assay [12] and in assay [14] were 10.1 and 40, respectively. This compound also displayed an LC50 in [8] of 50000 nM. Further, in assay [13], the outcome was inactive. Also, the EC50 in assay [2] was 450 nM.

As to `CC(C)CCC[C@@H](C)[C@H]1CC[C@H]2C3=CC(=O)[C@H]4C[C@@H](O)CC[C@]4(C)[C@@]3(O)CC[C@]12C` [VIPERIDONE], in assay [2], the EC50 was over 15000 nM.

The values are drawn from ChEMBL document CHEMBL1141780, “Diterpenoid, steroid, and triterpenoid agonists of liver X receptors from diversified terrestrial plants and marine sources” (J Nat Prod, 2005).
